ChEMBL document CHEMBL1147731, “Potent 7-hydroxy-1,2,3,4-tetrahydroisoquinoline-3-carboxylic acid-based macrocyclic inhibitors of hepatitis C virus NS3 protease” (J Med Chem, 2006)
Numbered stars: 1 amine (or outer) side, 2 acyl side, 3 side chain; on linkers, the order of the positions; unused ones are H or OH. Bridge positions count the residues as written; N and C are the ends. Square brackets hold non-standard residues; d marks the D form. Peptide text beside a SMILES is read from it. * marks the point of attachment. Tic(7-O(CH2)6CO) = O=C([C@@H]1Cc2ccc(OCCCCCCC(=O)[*:3])cc2CN1[*:1])[*:2]; X1 = CCCC(N[*:1])C(=O)C(=O)[*:2]; Chg = N[C@H](C(=O)O)C1CCCCC1; Phg = N[C@H](C(=O)O)c1ccccc1; OtBu = CC(C)(C)O*

How the values were obtained:
NS3 = NS3 (Hepatitis C virus, UniProt A3EZJ3); test: Inhibition of HCV NS3 protease; set-up: species or system Hepacivirus hominis
Outline: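 Continuous spectrophotometric assay with NS4A-tethered single-chain NS3 serine protease, following cleavage of chromogenic ester substrates. Inhibition constants (Ki*) were determined. Compounds were tested as a mixture of two P1 diastereomers because pure P1 isomers racemized extensively under the assay conditions.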

[1] = AUC in rat administered sc; type: ADME, organism-based; conditions: plasma
[2] = AUC in rat administered po; type: ADME, organism-based; conditions: plasma
[3] = Oral bioavailability in rat; type: ADME, organism-based; conditions: in vivo

NS3, sequence (A3EZJ3 whole entry): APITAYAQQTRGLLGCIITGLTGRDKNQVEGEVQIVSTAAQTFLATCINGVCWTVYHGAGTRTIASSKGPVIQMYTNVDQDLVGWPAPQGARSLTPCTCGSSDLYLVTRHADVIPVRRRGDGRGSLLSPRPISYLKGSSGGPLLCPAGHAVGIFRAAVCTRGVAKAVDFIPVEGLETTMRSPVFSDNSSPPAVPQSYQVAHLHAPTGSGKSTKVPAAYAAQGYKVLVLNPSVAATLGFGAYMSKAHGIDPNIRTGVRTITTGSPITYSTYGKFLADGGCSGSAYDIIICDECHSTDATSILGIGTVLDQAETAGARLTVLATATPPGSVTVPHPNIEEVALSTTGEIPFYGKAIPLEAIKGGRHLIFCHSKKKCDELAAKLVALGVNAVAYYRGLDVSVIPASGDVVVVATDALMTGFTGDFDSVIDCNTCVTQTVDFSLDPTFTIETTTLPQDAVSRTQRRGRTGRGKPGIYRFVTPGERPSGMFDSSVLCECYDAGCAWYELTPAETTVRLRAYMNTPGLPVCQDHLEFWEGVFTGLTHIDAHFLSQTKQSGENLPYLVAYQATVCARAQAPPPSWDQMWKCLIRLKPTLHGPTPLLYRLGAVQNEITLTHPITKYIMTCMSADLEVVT

Row | Structure (SMILES) | Ki (NS3) | AUC [1] | AUC [2] | bioavailability [3]
1 | CCCC(NC(=O)[C@@H]1Cc2ccc3cc2CN1C(=O)[C@H](C1CCCCC1)NC(=O)CCCCCCO3)C(=O)C(=O)NCC(=O)NCc1ccccc1 (stereo not given in full) | 2000 nM | – | – | –
2 | CCCC(NC(=O)[C@@H]1Cc2ccc3cc2CN1C(=O)[C@H](C1CCCCC1)NC(=O)CCCCCCO3)C(=O)C(=O)NCC(=O)OCc1ccccc1 (stereo not given in full) | 1700 nM | – | – | –
3 | CCCC(NC(=O)[C@@H]1Cc2ccc3cc2CN1C(=O)[C@H](C1CCCCC1)NC(=O)CCCCCCO3)C(=O)C(N)=O (stereo not given in full) | 2100 nM | – | – | –
4 | CCCC(NC(=O)[C@@H]1Cc2ccc3cc2CN1C(=O)[C@H](C1CCCCC1)NC(=O)CCCCCCO3)C(=O)C(=O)NCC(=O)O (stereo not given in full) | 3000 nM | – | – | –
5 | CCCC(NC(=O)[C@@H]1Cc2ccc3cc2CN1C(=O)[C@H](C1CCCCC1)NC(=O)CCCCCCO3)C(=O)C(=O)NCC(=O)N[C@H](C(=O)OC(C)(C)C)c1ccccc1 (stereo not given in full) ([Chg][Tic(7-O(CH2)6CO)][X1]G[Phg]-OtBu; lactam N-2) | 260 nM | – | – | –

Now those with a lower Ki (NS3), led by results:

Row | Ki (NS3) | AUC [1] | AUC [2] | bioavailability [3] | Structure (SMILES)
6 | 21 nM | 5.5 µM·h | 0.27 µM·h | < 10% | CCCC(NC(=O)[C@@H]1Cc2ccc3cc2CN1C(=O)[C@H](C1CCCCC1)NC(=O)CCCCCCO3)C(=O)C(=O)NCC(=O)N[C@H](C(=O)N(C)C)c1ccccc1 (stereo not given in full) ([Chg][Tic(7-O(CH2)6CO)][X1]G[Phg]-NMe2; lactam N-2)
7 | 15 nM | – | – | – | CCCC(NC(=O)[C@@H]1Cc2ccc3cc2CN1C(=O)[C@H](C1CCCCC1)NC(=O)CCCCCCO3)C(=O)C(=O)NCC(=O)N[C@H](C(=O)O)c1ccccc1 (stereo not given in full) ([Chg][Tic(7-O(CH2)6CO)][X1]G[Phg]-OH; lactam N-2)
